3 compounds from ChEMBL document CHEMBL3351505, “Ultrasound-assisted synthesis of novel 1,2,3-triazoles coupled diaryl sulfone moieties by the CuAAC reaction, and biological evaluation of them as antioxidant and antimicrobial agents” (Eur J Med Chem, 2014) can be followed below.

The subject of series [1] is Bacillus subtilis. Kind of series: Antibacterial activity against Bacillus subtilis ATCC 6633 using 100 uL of test compound after 24 hrs by agar well diffusion method. Type of series: functional. An outline of the steps: (§1)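 Agar well diffusion. Nutrient agar was spread with bacterial suspension at 1×10⁸ CFU/mL, and 10 mm wells were cut. Wells were loaded with compound solution made at 200 mg per 1 mL DMSO. Plates were incubated 24 h at 37 °C and inhibition zones were measured. DMSO served as the negative control.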
Background: A growth-free zone around the sample is the usual read-out of agar diffusion tests.

Series [2] relates to Candida albicans. Nature of the series: Antifungal activity against Candida albicans NRRL Y-477 using 100 uL of test compound after 48 hrs by agar well diffusion method. Type of series: functional. An outline of the steps:
(§2)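 Agar well diffusion. Sabouraud dextrose agar was spread with yeast or fungal suspension at 1×10⁶ CFU/mL, and 10 mm wells were cut. Wells were loaded with compound solution made at 200 mg per 1 mL DMSO. Plates were incubated 48 h at 28 °C and inhibition zones were measured. DMSO served as the negative control.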

Series [3] has as its system Bacillus subtilis. Kind of series: Antibacterial activity against Bacillus subtilis ATCC 6633 after 24 hrs by two fold serial dilution method. Format: functional.
Series [4] concerns Saccharomyces cerevisiae. Kind of series: Antifungal activity against Saccharomyces cerevisiae after 48 hrs by two fold serial dilution method. Type of series: functional. An outline of the steps: (§3)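 Two-fold serial broth dilution in a suitable broth, run only on compounds giving inhibition zones of at least 16 mm. Final concentrations were […]. Each 5 mL received 0.1 mL inoculum and was incubated 48 h at 28 °C. MIC was the lowest concentration without growth.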

In series [5] the test system is Staphylococcus aureus. Nature of the series: Antibacterial activity against Staphylococcus aureus ATCC 29213 using 100 uL of test compound after 24 hrs by agar well diffusion method. Format: functional. The gist of the method: as §1
Series [6] has as its system Micrococcus luteus. Nature of the series: Antibacterial activity against Sarcina lutea after 24 hrs by two fold serial dilution method. Format: functional.
Series [7] relates to Saccharomyces cerevisiae. Kind of series: Antifungal activity against Saccharomyces cerevisiae using 100 uL of test compound after 48 hrs by agar well diffusion method. Format: functional. An outline of the steps: as §2
The subject of series [8] is Pseudomonas aeruginosa. Nature of the series: Antibacterial activity against Pseudomonas aeruginosa ATCC 27953 after 24 hrs by two fold serial dilution method. Type of series: functional.
Series [9] deals with Aspergillus niger. Kind of series: Antifungal activity against Aspergillus niger using 100 uL of test compound after 48 hrs by agar well diffusion method. Type of series: functional. The gist of the method: as §2
In series [10] the test system is Klebsiella pneumoniae. Nature of the series: Antibacterial activity against Klebsiella pneumoniae ATCC 13883 using 100 uL of test compound after 24 hrs by agar well diffusion method. Type of series: functional. An outline of the steps: as §1
In series [11] the test system is Priestia megaterium. Kind of series: Antibacterial activity against Bacillus megaterium ATCC 9885 using 100 uL of test compound after 24 hrs by agar well diffusion method. Type of series: functional. An outline of the steps: as §1
The subject of series [12] is Candida albicans. Nature of the series: Antifungal activity against Candida albicans NRRL Y-477 after 48 hrs by two fold serial dilution method. Format: functional. An outline of the steps: as §3
Series [13] relates to Escherichia coli. Nature of the series: Antibacterial activity against Escherichia coli ATCC 25922 after 24 hrs by two fold serial dilution method. Type of series: functional. The following applies: ATCC 25922, 24 h.
The nature of series [14]: Antioxidant activity assessed as DPPH free radical scavenging activity by spectrophotometric assay. Type of series: physicochemical. An outline of the steps: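 Sample solutions at several concentrations were added to 0.004% DPPH in methanol and incubated 60 min in the dark. Absorbance was read at 517 nm against a blank. Inhibition % = (A_blank − A_sample)/A_blank × 100, where the control contained all reagents except the test compound.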
(In general: Loss of DPPH colour is used to gauge radical scavenging.)

In series [15] the test system is Micrococcus luteus. Nature of the series: Antibacterial activity against Sarcina lutea using 100 uL of test compound after 24 hrs by agar well diffusion method. Type of series: functional. An outline of the steps:
as §1

The test system of series [16] is Escherichia coli. Nature of the series: Antibacterial activity against Escherichia coli ATCC 25922 using 100 uL of test compound after 24 hrs by agar well diffusion method. Type of series: functional. An outline of the steps: as §1
The subject of series [17] is Priestia megaterium. Kind of series: Antibacterial activity against Bacillus megaterium ATCC 9885 after 24 hrs by two fold serial dilution method. Format: functional.
Series [18] deals with Pseudomonas aeruginosa. Nature of the series: Antibacterial activity against Pseudomonas aeruginosa ATCC 27953 using 100 uL of test compound after 24 hrs by agar well diffusion method. Format: functional. An outline of the steps: as §1
In series [19] the test system is Aspergillus niger. Nature of the series: Antifungal activity against Aspergillus niger after 48 hrs by two fold serial dilution method. Type of series: functional. The gist of the method:
as §3

In series [20] the test system is Staphylococcus aureus. Nature of the series: Antibacterial activity against Staphylococcus aureus ATCC 29213 after 24 hrs by two fold serial dilution method. Format: functional.
Series [21] has as its system Klebsiella pneumoniae. Nature of the series: Antibacterial activity against Klebsiella pneumoniae ATCC 13883 after 24 hrs by two fold serial dilution method. The following applies: ATCC 13883, 24 h. Format: functional.

In brackets after ≈: the same amount, converted by molar mass. Activity calls are given as the source filed them. The rule behind the calls is not given here.

As usually defined, the MIC is the lowest concentration found to suppress growth. In general, IC50 refers to the concentration needed to halve the response being measured.

For the compound `O=C(Cn1cc(CC(O)c2ccc(S(=O)(=O)c3ccccc3)cc2)nn1)c1ccccc1` (stereo not drawn), the “diameter of the inhibition zone (DIZ)” value in the series with Bacillus subtilis [1] is reported as 19 mm; in the series with Candida albicans [2] it was 12 mm; in the series on Staphylococcus aureus [5] it was 14 mm; with Aspergillus niger [9], 29 mm; with Klebsiella pneumoniae [10], 22 mm; in the series on Micrococcus luteus [15] it was 20 mm. Besides, the entries for the “diameter of the inhibition zone (DIZ)” value in the series on Escherichia coli [16] and in the series on Pseudomonas aeruginosa [18] were 17 mm and 20 mm, respectively. Also, the MIC came out at 200 µg/mL (≈ 447 µM) against Bacillus subtilis [3] (ATCC 6633, 24 h); 200 µg/mL (≈ 447 µM) against Micrococcus luteus [6]; 200 µg/mL (≈ 447 µM) in the series on Pseudomonas aeruginosa [8]; 200 µg/mL (≈ 447 µM) with Escherichia coli [13]; 100 µg/mL (≈ 223 µM) against Aspergillus niger [19]; 200 µg/mL (≈ 447 µM) in the series on Klebsiella pneumoniae [21]. Also, the MIC entry in the series with Saccharomyces cerevisiae [4], with Candida albicans [12], in the series with Priestia megaterium [17] and with Staphylococcus aureus [20] was “inactive” in each case. The “diameter of the inhibition zone (DIZ)” value in the series with Saccharomyces cerevisiae [7] and in the series on Priestia megaterium [11] was “inactive” throughout. The IC50 in series [14] worked out at 425 µg/mL (≈ 950 µM).

`CC(Cc1cn(CC(=O)c2ccccc2)nn1)(OCc1cn(CC(=O)c2ccccc2)nn1)c1ccc(S(=O)(=O)c2ccccc2)cc1` (stereo not drawn): the “diameter of the inhibition zone (DIZ)” value came to 16 mm in the series on Bacillus subtilis [1]; 15 mm in the series with Candida albicans [2]; 16 mm in the series with Saccharomyces cerevisiae [7]; 28 mm with Aspergillus niger [9]; 23 mm in the series with Klebsiella pneumoniae [10]; 17 mm with Priestia megaterium [11]. In addition, the “diameter of the inhibition zone (DIZ)” value in the series on Micrococcus luteus [15] amounted to 17 mm; with Escherichia coli [16], 21 mm; with Pseudomonas aeruginosa [18], 19 mm. In addition, the MIC result in the series with Bacillus subtilis [3], with Candida albicans [12] and in the series on Staphylococcus aureus [20] was “inactive” in each case. Moreover, the minimal inhibitory concentration (MIC) in the series on Saccharomyces cerevisiae [4] amounted to 200 µg/mL (≈ 303 µM); against Micrococcus luteus [6] it was 200 µg/mL (≈ 303 µM); against Pseudomonas aeruginosa [8] it was 200 µg/mL (≈ 303 µM); against Escherichia coli [13] it was 200 µg/mL (≈ 303 µM); against Priestia megaterium [17] (ATCC 9885, 24 h) it was 200 µg/mL (≈ 303 µM); against Aspergillus niger [19] it was 50 µg/mL (≈ 75.7 µM). Besides, the lowest concentration to inhibit growth against Klebsiella pneumoniae [21] (MIC) was 200 µg/mL (≈ 303 µM). For the same compound, the “diameter of the inhibition zone (DIZ)” value in the series with Staphylococcus aureus [5] is “inactive”. Further, the IC50 in series [14] is 125 µg/mL (≈ 189 µM).

For the compound `O=S(=O)(c1ccccc1)c1ccc(C(Cc2cn(Cc3ccccc3)nn2)OCc2cn(Cc3ccccc3)nn2)cc1` (stereo not drawn), the “diameter of the inhibition zone (DIZ)” value came out at 15 mm with Bacillus subtilis [1]; 18 mm with Candida albicans [2]; 14 mm with Staphylococcus aureus [5]; 18 mm in the series on Saccharomyces cerevisiae [7]; 30 mm with Aspergillus niger [9]; 17 mm in the series on Klebsiella pneumoniae [10]. Besides, the “diameter of the inhibition zone (DIZ)” value in the series with Priestia megaterium [11] stood at 14 mm; with Micrococcus luteus [15] it was 17 mm; in the series on Escherichia coli [16], 19 mm; in the series with Pseudomonas aeruginosa [18], 18 mm. The MIC result in the series with Bacillus subtilis [3], in the series with Priestia megaterium [17] and in the series on Staphylococcus aureus [20] was “inactive” throughout. Moreover, the MIC came to 200 µg/mL (≈ 339 µM) in the series with Saccharomyces cerevisiae [4]; 200 µg/mL (≈ 339 µM) in the series on Micrococcus luteus [6]; 200 µg/mL (≈ 339 µM) with Pseudomonas aeruginosa [8]; 200 µg/mL (≈ 339 µM) against Candida albicans [12] (NRRL Y-477, 48 h); 200 µg/mL (≈ 339 µM) with Escherichia coli [13]; 50 µg/mL (≈ 84.6 µM) against Aspergillus niger [19]. The compound further gave a minimal inhibitory concentration (MIC) against Klebsiella pneumoniae [21] of 200 µg/mL (≈ 339 µM). Moreover, the concentration for half-maximal inhibition (IC50) in series [14] was 500 µg/mL (≈ 846 µM).
